Compound activity: PubChem, several laboratories
SKN-1 block: C. elegans SKN-1 inhibition; C. elegans VP596 Pgst-4::GFP/RFP ratio, acrylamide-induced, 24 h; inhibition, % at 21.8 µM; hit rate 0.49% among 360,000; AID 624304;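 active = interference check ratio from 0.5 to 1.5 plus GFP to RFP signal ratio inhibition reaching or exceeding a fixed threshold, cut at about 30% in these data, passing the limit was not always enough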
Rin1-Abl PPI inh: human Rin1-Abl interaction inhibition | P00519+Q13671 | TR-FRET Rin1/Abl binding, biochemical | inhibition, % at 7.35 µM | hit rate 0.4% among 360,000 | AID 588664; in the data active = inhibition above about 5%, passing the limit was not always enough
GRK2 aptamer HTS: blocks RNA aptamer binding to human GRK2 | P25098 | bead flow cytometry, FAM-aptamer displacement from GRK2 | inhibition of aptamer binding, % at 10 µM | hit rate 0.59% among 330,000 | AID 488847;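 active = inhibition of aptamer binding above 40%, roughly 3 SD of noise, on plates passing a quality check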;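 also: median bead fluorescence of bound FAM aptamer so fluorescent compounds give negative values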
Rce1 inh: yeast Ras-converting enzyme inhibition | AID 2563 | yeast membranes, quenched prenylated peptide cleavage fluorescence | calls only | Q03530 | hit rate 0.27% among 290,000;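 active = fall in fluorescence gain of 50% or more versus controls, with final raw signal at or below 3038400; inconclusive = same 50% fall but final raw signal above 3038400; inactive = fall in fluorescence gain under 50%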;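 also: plate controls were neutral control wells for no effect and wells lacking membranes for full effect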
Target sequence (Q03530 whole entry, looked up): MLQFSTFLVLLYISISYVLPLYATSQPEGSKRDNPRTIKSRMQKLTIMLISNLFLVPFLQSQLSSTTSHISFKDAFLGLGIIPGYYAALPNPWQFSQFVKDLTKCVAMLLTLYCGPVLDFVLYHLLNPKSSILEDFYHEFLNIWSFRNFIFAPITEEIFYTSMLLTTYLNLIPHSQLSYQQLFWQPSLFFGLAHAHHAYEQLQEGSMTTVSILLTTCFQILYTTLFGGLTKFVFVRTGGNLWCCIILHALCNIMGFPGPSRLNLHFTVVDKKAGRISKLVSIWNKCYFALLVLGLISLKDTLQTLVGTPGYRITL
Myeloid diff MLP: promotes myeloid progenitor differentiation; ER-HoxA9 myeloid progenitors, lysozyme-GFP differentiation, flow cytometry; calls only at 10 µM; hit rate 1% among 360,000; AID 624256;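 active = normalized GFP-positive differentiation at or above the plate's own cutoff, the solvent-only control mean plus 3 SD; inconclusive = no clear call, values can overlap the other calls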;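 also: cells exposed to compound for four days before flow analysis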
T cell modulator: modulates CD8 T cell binding to vesicles; 2C CD8+ T cell-vesicle binding, flow cytometry; active compounds read low; hit rate 0.068% among 330,000; response (vesicle binding), % at 7 µM;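 active = response, share of CD8 T cells binding vesicles, and their 90th percentile fluorescence all below set limits, cut at about 80% in these data, passing the limit was not always enough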;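 also: values below 100% mean blocked vesicle binding to the CD8+ T cells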
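Read-out – percent CD8+ FL2 mean versus row control · System – murine 2C transgenic CD8+ T lymphocytes · Times – 1.5 h cell–vesicle binding at 37 °C, then 20 min icy labelling · Control set – naked vesicles low, QL9 vesicles with vehicle high · Detection – cytometric PE anti-B7-1 and Alexa647 anti-CD8 signals after 1% paraformaldehyde fixation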
* marks the source's active call; other numbers are inactive results; i = inactive; ? = inconclusive; · = no result shown; + = active, no number. A selection: hits, their analogues and other compounds. The true share with any hit is near 2.6%.

SMILES | SKN-1 block | Rin1-Abl PPI inh | GRK2 aptamer HTS | Rce1 inh | Myeloid diff MLP | T cell modulator
CCOC(=O)C1=CCC(c2ccc(CC)cc2)N(S(=O)(=O)c2ccc(C)cc2)C1 (centres undefined) | 2 | 3 | · | · | i | ·
COc1ccc(C2Nc3ccccc3C(=O)N2NS(=O)(=O)c2ccc(C)cc2)c(OC)c1 (centres undefined) | 8 | 0 | 1 | · | i | 180
Cc1cccc(C)c1NC(=O)C(c1ccc(C#N)cc1)n1c(=O)c(-c2cc3ccccc3[nH]2)nc2ccccc21 (centres undefined) | 2 | · | · | · | i | ·
CCc1noc(C)c1C(=O)OCC(=O)Nc1ccccc1SC | 2 | -1 | · | · | i | ·
Cc1cc(N/N=C/c2ccc(O)c(C)c2O)nc(-c2ccccc2O)n1 | -4 | -5 | 2 | + | i | 334
O=C1NC(c2ccccc2)=N/C1=C/c1ccco1 | 8 | 1 | 1 | i | i | 153
CC(C)CNC(=O)COC(=O)c1ccccc1SCC(=O)NCC(C)C | -5 | -1 | 3 | i | i | 290
CCOc1ccc(/C=C/C2=Cc3c(sc(NC(=O)CSc4n[nH]c(N)n4)c3C#N)C(C)(C)C2)cc1 | 37* | 2 | 0 | i | i | 196
Cc1ccc(OCCC(=O)OCC(=O)Nc2cc(S(=O)(=O)N(C)C)ccc2C)cc1 | -12 | 6 | 1 | i | + | 304
COCCN(C(=O)/C=C/c1ccccc1)c1c(N)n(Cc2ccccc2)c(=O)[nH]c1=O | 52* | 2 | 6 | i | i | i
Cc1ccc[n+](C(C)C(=O)c2ccc(Cl)cc2)c1 (centres undefined) | 9 | 1 | 0 | i | + | 284
Cn1cc(C2=C(c3ccc(Cl)cc3Cl)C(=O)NC2=O)c2ccccc21 | 73 | -5 | 0 | i | + | 226
COc1ccc(S(=O)(=O)N2CCCCC2)cc1NC(=O)c1ccc([N+](=O)[O-])o1 | -1 | 4 | 3 | i | i | 218
COc1cccc(NC(=O)CN(C)C(=O)CCNC(=O)c2ccccc2OC)c1 | -4 | 4 | · | · | + | ·
CCC(C)(C)c1nnc(NC(=O)CCC2CCCCC2)s1 | 36* | -1 | 1 | i | i | 300
COc1cccc(C2CC(c3ccc(Br)cc3)=NN2C(=O)c2ccncc2)c1OC (centres undefined) | 4 | 1 | 2 | + | i | i
COc1cccc(CC(=O)Nc2cc(S(=O)(=O)N3CCCCC3)ccc2C)c1 | 7 | -1 | 3 | · | i | 847
CCCN1CCC(=O)N([C@H](CSc2ccc(OC)cc2)Cc2ccccc2)CC1 | 10 | 0 | · | i | + | ·
COc1cccc(NC(=O)Nc2cccn(Cc3ccc(C)cc3)c2=O)c1 | 6 | 0 | 1 | + | i | 134
Brc1cccc(OCCSc2ncccn2)c1 | 50* | 1 | 0 | i | i | 162
CCC(=O)Nc1cccc(NC(=S)NC(=O)c2cccs2)c1 | -4 | -2 | 11 | + | i | 166
O=C(COc1ncnc2c(Cl)cc(Cl)cc12)N1CCCCC1 | 30* | 0 | 0 | i | i | 727
C[C@@H]1Cn2cnc(C(=O)Nc3cccc(Cl)c3)c2C(=O)N1 | 5 | 0 | · | · | i | ·
O=C(NCc1ccccc1)C(=O)NCC(c1ccco1)N1CCN(c2ccccc2F)CC1 (centres undefined) | -1 | 4.7* | 1 | i | i | 100
O=C(c1ccco1)N1CCN(Cc2cc(=O)c(OCc3ccc([N+](=O)[O-])cc3)co2)CC1 | -4 | -1 | 3 | i | i | 386
SMILES | SKN-1 block | Rin1-Abl PPI inh | GRK2 aptamer HTS | Rce1 inh | Myeloid diff MLP | T cell modulator
Cc1ccc(S(=O)(=O)N2[C@@H](c3ccc(Cl)c(Cl)c3)C(C(=O)O)=C[C@H]2CC2CCCC2)cc1 | 0 | -2 | 2 | · | i | 374
N#Cc1nc(COc2ccccc2)oc1N1CCCCCC1 | 1 | -1 | 0 | i | i | i
CCN(CC)C(=O)Oc1ccc(Br)c2ccccc12 | 37* | -12 | 2 | i | i | 685
CCN1C(=O)/C(=C/c2cccs2)S/C1=N\S(=O)(=O)c1ccc(C)cc1 | 3 | 3 | 1 | i | i | 144
COc1ccccc1OC(=O)CCc1nc2ccccc2s1 | 3 | 2 | 2 | i | + | 108
FCCCOc1ccc(-c2ccnc(-c3ccccc3)n2)cc1 | 57* | 1 | 2 | i | i | 475
COc1cc(NC(=O)Cn2c(=O)n(CC3CCCO3)c(=O)c3cc(OC)c(OC)cc32)cc(OC)c1 (centres undefined) | -10 | 1 | 0 | i | i | 565
O=S(=O)(c1ccc2oc(=S)[nH]c2c1)N1CCCCC1 | -4 | -5 | 3 | i | + | 167
CCCCCn1c(CN2CCCCC2C)nc2c1c(=O)n(C)c(=O)n2C (centres undefined) | 8 | 1 | 0 | i | i | 343
CSCC[C@H](NC(=O)Nc1cccc(C(F)(F)F)c1)C(=O)O | -3 | 1 | 0 | i | i | 358
Cc1nc2c(C)cccn2c(=O)c1NC(=O)COc1ccccc1 | 0 | -2 | 3 | + | i | 260
CCOC(=O)CCC(=O)Nc1ccc(S(=O)(=O)N2CCc3ccccc32)cc1 | 10 | 1 | 2 | i | i | 222
Clc1ccc(OCCSc2ncccn2)c(Br)c1 | 53* | 0 | 0 | i | i | 174
COc1cccc(-c2cccc(NC(=O)C3CCN(CC4CCOC4)CC3)c2)c1 (centres undefined) | 46* | 3 | 3 | i | i | 305
CC1C=CCC2C(=O)N(c3cccc(C(=O)NCCc4ccccc4)c3)C(=O)C12 (centres undefined) | 6 | -1 | 2 | i | i | 338
O=C(COC(=O)/C=C/c1ccco1)Nc1ccccc1 | 0 | 0 | 14 | i | i | 325
CCc1ccc(NC(=O)C2CC=CCC2C(=O)O)cc1 (centres undefined) | 21 | 1 | 7 | i | i | 262
CC(C)(C)c1cc(=O)n(-c2ccccc2)[nH]1 | -2 | 13* | 0 | · | i | 530
COc1ccccc1N1C(=NC(=O)CCC2CCCC2)SC2CS(=O)(=O)CC21 (centres undefined) | 17 | 2 | 0 | i | i | 228
CSCCC(NC(=O)c1ccco1)C(=O)Nc1ccc(C)cn1 (centres undefined) | 19 | 0 | 0 | i | i | 317
COC(=O)[C@]12CCCCC=C1N(Cc1ccccc1)C(=O)[C@H](CC(=O)NCC13CC4CC(CC(C4)C1)C3)C2 | 3 | · | · | · | i | ·
CC(C)(C)c1ccc(C(=O)N2CCN(c3ccc(N4CCOCC4)nn3)CC2)cc1 | -3 | 0 | 3 | i | i | 499
CCC(=O)N1c2ccc(S(=O)(=O)CCC(=O)NC3CCCC3)cc2CC1C (centres undefined) | -2 | -3 | 0 | i | i | 171
O=C1N=C(N2CCOCC2)S/C1=C/c1cccs1 | -17 | -3 | 3 | i | + | 155
O/C(=C\c1nc2ccccc2nc1/C=C(\O)c1ccccc1)c1ccccc1 | -2 | -7 | 10 | i | + | 191
